# Assay results taken from ChEMBL document CHEMBL4732188, “SARs of a novel series of s-triazine compounds targeting vimentin to induce methuotic phenotype” (Eur J Med Chem, 2021).
# Activity calls are given as the source filed them. The calls are words filed in the database; no cut-off is given here.
# How the values were obtained:
# [1] = system: U-87MG ATCC; test: Induction of vacuolization in human U87 cells at 1 uM by microscopic analysis
# [2] = system: U-87 MG; test: Antiproliferative activity against human U87 cells assessed as reduction in cell growth incubated for 4 days by cell-titer glo assay; type: functional, cell-based, U-87MG ATCC; conditions: 96 h
# Procedure, shortened: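 Cells grown in RPMI1640 with 10% FBS, 2 mM glutamine and penicillin-streptomycin at 37 °C, 5% CO₂. Viability read as ATP by CellTiter-Glo luminescence. IC50 as mean ± SD from triplicate experiments.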
# [3] = system: OVCAR-3; test: Induction of vacuolization in human OVCAR-3 cells at 100 nM by microscopic analysis; type: functional, cell-based
# [4] = system: NCI-H522; test: Induction of vacuolization in human NCI-H522 cells at 100 nM by microscopic analysis; type: functional, cell-based
# [5] = system: SK-MEL-28; test: Induction of vacuolization in human SK-MEL-28 cells at 100 nM by microscopic analysis; type: functional, cell-based
# [6] = system: HCT-15; test: Induction of vacuolization in human HCT-15 cells at 100 nM by microscopic analysis; type: functional, cell-based
# [7] = system: LNCaP; test: Induction of vacuolization in human LNCaP cells at 100 nM by microscopic analysis; type: functional, cell-based
# [8] = system: HepG2; test: Induction of vacuolization in human HepG2 cells at 100 nM by microscopic analysis; type: functional, cell-based
# [9] = system: U-87MG ATCC; test: Induction of methuosis in human U87 cells assessed as increase in number of cytoplasmic vacuoles at 10 nM measured after 24 hrs by […] staining based microscopic analysis; type: functional, cell-based
# Procedure, shortened: (§1)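 U87 cells were cultured in RPMI1640 with 10% FBS at 37 °C, 5% CO₂, and compound-treated for 24 h across 0.01-10. Cytoplasmic vacuolization was imaged by microscopy, with time-lapse confocal tracking of vesicle movement, vacuole fusion, cell rounding and disintegration. Macropinocytic origin was checked by lucifer yellow uptake and by staining with ER and Golgi markers.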
# [10] = system: U-87MG ATCC; test: Induction of methuosis in human U87 cells assessed as increase in size of cytoplasmic vacuoles at 10 nM measured after 24 hrs by […] staining based microscopic analysis; type: functional, cell-based
# Procedure, shortened: as §1
# [11] = system: U-87MG ATCC; test: Induction of methuosis in human U87 cells assessed as macropinocytosis by measuring cytoplasmic vacuolization at 10 nM incubated for 24 hrs by […] staining based confocal microscopic analysis; type: functional, cell-based
# Procedure, shortened: as §1
# [12] = system: U-87MG ATCC; test: Induction of methuosis in human U87 cells assessed as disintegrated cytoplasmic vacuoles at 10 nM measured after 24 hrs by […] staining based microscopic analysis; type: functional, cell-based
# Procedure, shortened: as §1
# [13] = system: U-87MG ATCC; test: Induction of vacuolization in human U87 cells at 31.6 nM incubated for 4 days by microscopic analysis; type: functional, cell-based; conditions: time 4.0 day
# Procedure, shortened: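 Cytoplasmic vacuolization was first screened visually by microscope in U87 cells treated with each compound at 1. Positive compounds were then titrated down to 0.01. Each was scored by its minimal effective concentration: 5 if vacuoles were significant at 10 nM, 4 at 31.6 nM, and so on downward.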
# [14] = system: U-87MG ATCC; test: Induction of methuosis in human U87 cells assessed as increase in accumulation of small vesicles at 10 nM measured after 24 hrs by […] staining based microscopic analysis; type: functional, cell-based
# Procedure, shortened: as §1
# [15] = system: U-87MG ATCC; test: Induction of methuosis in human U87 cells assessed as rounded cytoplasmic vacuoles at 10 nM measured after 24 hrs by […] staining based microscopic analysis; type: functional, cell-based
# Procedure, shortened: as §1
# [16] = system: U-87MG ATCC; test: Induction of methuosis in human U87 cells assessed as increase in intracellular vacuolization in para nuclear region at 10 nM measured < 2 hrs by microscopic analysis; type: functional, cell-based; conditions: time hrs <2
# [17] = molecular target: Vimentin (Homo sapiens) (UniProt P08670); test: Binding affinity to vimentin in human U87 cells at 100 nM incubated for 2 hrs by MALDI-MS/MS analysis; type: cell-based
# Vimentin (Homo sapiens), sequence (P08670 whole entry): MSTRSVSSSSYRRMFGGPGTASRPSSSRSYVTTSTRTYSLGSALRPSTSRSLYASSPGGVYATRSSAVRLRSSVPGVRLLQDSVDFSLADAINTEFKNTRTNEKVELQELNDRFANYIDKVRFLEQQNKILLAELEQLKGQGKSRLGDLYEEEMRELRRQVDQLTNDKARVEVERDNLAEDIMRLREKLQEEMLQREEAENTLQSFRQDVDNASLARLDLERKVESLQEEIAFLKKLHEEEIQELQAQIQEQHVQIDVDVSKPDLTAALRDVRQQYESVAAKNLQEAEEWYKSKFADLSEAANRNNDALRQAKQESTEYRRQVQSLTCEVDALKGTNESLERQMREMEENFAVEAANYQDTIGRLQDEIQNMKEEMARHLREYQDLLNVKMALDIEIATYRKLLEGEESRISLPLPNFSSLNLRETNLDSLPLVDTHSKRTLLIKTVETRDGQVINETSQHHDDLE
# Procedure, shortened: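 Live U87 cells treated with the alkyne photoaffinity probe at 100 nM (DMSO control), then UV irradiated (315-385 nm, 30 min) through the flask bottom. Lysed in Hepes buffer pH 7.5 and click-reacted with biotin-N₃ (1 mM CuSO₄, 1 mM TCEP). Streptavidin-agarose enrichment, 10% SDS-PAGE separation, then LC-MS/MS identification.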
SMILES,Activity [1],IC50 [2] [nM],other results
O=C(Nc1ccc(Cl)cc1)Nc1cccc(Nc2nc(/C=C/c3cccc([N+](=O)[O-])c3)nc(N3CCOCC3)n2)c1,inactive,3660,
O=C(Nc1ccc(Nc2nc(/C=C/c3ccc(Cl)cc3)nc(N3CCOCC3)n2)cc1)Nc1cccc(F)c1,Active,4410,
O=C(Nc1ccc(Cl)cc1)Nc1ccc(Nc2nc(/C=C/c3cccc([N+](=O)[O-])c3)nc(N3CCOCC3)n2)cc1,Active,1710,Activity [3]: Active; Activity [4]: Active; Activity [5]: Active; Activity [6]: Active; Activity [7]: Active; Activity [8]: Active
O=C(Nc1ccc(Cl)cc1)Nc1cccc(Nc2nc(/C=C/c3cccc(Cl)c3)nc(N3CCOCC3)n2)c1,inactive,2200,
CN1CCN(C(=O)c2ccc(NC(=O)Nc3ccc(Nc4nc(/C=C/c5ccccc5)nc(N5CCOCC5)n4)cc3)cc2)CC1,Active,230,
O=C(Nc1ccc(F)cc1)Nc1ccc(Nc2nc(/C=C/c3ccc(Cl)cc3)nc(N3CCOCC3)n2)cc1,Active,2500,
O=C(Nc1ccc(Cl)cc1)Nc1ccc(Nc2nc(/C=C/c3ccccc3)nc(N3CCOCC3)n2)cc1,Active,4790,Activity [9]: Active; Activity [10]: Active; Activity [11]: Active; Activity [12]: Active; Activity [13]: Active; Activity [14]: Active; Activity [15]: Active; Activity [16]: Active
CN(C)CCNC(=O)c1ccc(NC(=O)Nc2ccc(Nc3nc(/C=C/c4ccccc4)nc(N4CCOCC4)n3)cc2)cc1,Active,2480,
O=C(Nc1ccc(Cl)cc1)Nc1cccc(Nc2nc(/C=C/c3ccccc3)nc(N3CCOCC3)n2)c1,inactive,1000,
CN1CCN(c2nc(/C=C/c3cccc([N+](=O)[O-])c3)nc(Nc3ccc(NC(=O)Nc4ccc(Cl)cc4)cc3)n2)CC1,inactive,1210,
O=C(Nc1ccc(Cl)cc1)Nc1ccc(Nc2nc(/C=C/c3cccc([N+](=O)[O-])c3)nc(N3CC(O)C3)n2)cc1,inactive,1320,
CN(C)CCCNC(=O)c1ccc(NC(=O)Nc2ccc(Nc3nc(/C=C/c4ccccc4)nc(N4CCOCC4)n3)cc2)cc1,Active,2310,
O=C(Nc1ccc(Nc2nc(/C=C/c3ccccc3)nc(N3CCOCC3)n2)cc1)Nc1ccc(C(=O)NCCN2CCCC2)cc1,Active,1430,
O=C(Nc1ccc(Cl)cc1)Nc1ccc(Nc2nc(/C=C/c3cccc([N+](=O)[O-])c3)nc(N3CCCC3)n2)cc1,inactive,4470,
CC1CCN(C(=O)c2ccc(NC(=O)Nc3ccc(Nc4nc(/C=C/c5ccccc5)nc(N5CCOCC5)n4)cc3)cc2)CC1,Active,870,
O=C(Nc1ccc(F)cc1)Nc1ccc(Nc2nc(/C=C/c3cccc(Cl)c3)nc(N3CCOCC3)n2)cc1,Active,1330,
O=C(Nc1ccc(Nc2nc(/C=C/c3ccccc3)nc(N3CCOCC3)n2)cc1)Nc1ccc(C(=O)NCCN2CCOCC2)cc1,Active,550,
CN(C)c1nc(/C=C/c2cccc([N+](=O)[O-])c2)nc(Nc2ccc(NC(=O)Nc3ccc(Cl)cc3)cc2)n1,inactive,5120,
C#CCCC1(CCNC(=O)c2ccc(NC(=O)Nc3ccc(Nc4nc(/C=C/c5ccccc5)nc(N5CCOCC5)n4)cc3)cc2)N=N1,,,Activity [17]: Active; Activity [13]: Active
O=C(Nc1ccc(F)cc1)Nc1ccc(Nc2nc(/C=C/c3cccc([N+](=O)[O-])c3)nc(N3CCOCC3)n2)cc1,Active,1110,
O=C(Nc1ccc(Nc2nc(/C=C/c3ccccc3)nc(N3CCOCC3)n2)cc1)Nc1ccc(C(=O)NCCN2CCCCC2)cc1,Active,1110,
O=C(Nc1ccc(F)cc1)Nc1ccc(Nc2nc(/C=C/c3ccccc3)nc(N3CCOCC3)n2)cc1,Active,4750,
CN(C)C(=O)c1ccc(NC(=O)Nc2ccc(Nc3nc(/C=C/c4ccccc4)nc(N4CCOCC4)n3)cc2)cc1,Active,530,
